# Compound activity from PubChem BioAssay.
# Most compounds without a hit are left out; they make up all but 1.9% or so of the library.
# NPY1 pot ag: NPY-Y1 receptor potentiators or agonists, primary screen, cell-based | AID 1304, 2008 | 220,000 tested, 0.37% active | activation, % at 3.6 µM | Neuropeptide Y receptor type 1 (Homo sapiens), P25929 | NPY-Y1 expressing cells, potentiator/agonist activation; in the data active means activation above about 33%, passing the limit was not always enough;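 further: cells stimulated with NPY at EC10 then isoproterenol at EC100; 0% = low agonist plus stimulus and 100% = saturating agonist plus stimulus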
# Target sequence (P25929 whole entry, looked up): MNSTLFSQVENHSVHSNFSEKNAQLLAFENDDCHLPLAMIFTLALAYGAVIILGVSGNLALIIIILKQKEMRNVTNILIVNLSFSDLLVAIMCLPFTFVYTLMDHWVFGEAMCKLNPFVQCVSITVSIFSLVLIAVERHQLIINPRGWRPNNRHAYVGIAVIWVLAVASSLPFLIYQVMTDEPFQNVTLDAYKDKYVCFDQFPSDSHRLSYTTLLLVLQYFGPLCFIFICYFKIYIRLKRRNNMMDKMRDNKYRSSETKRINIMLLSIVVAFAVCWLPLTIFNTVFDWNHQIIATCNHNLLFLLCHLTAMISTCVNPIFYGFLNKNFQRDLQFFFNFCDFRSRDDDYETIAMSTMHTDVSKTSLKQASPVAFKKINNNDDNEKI
# NPY-Y1 antag: NPY-Y1 receptor antagonists, primary screen, cell-based | Neuropeptide Y receptor type 1 (Homo sapiens), P25929 | HEK293-CNG Y1 cells, membrane potential fluorescence; NPY at EC95, then isoproterenol | inhibition, % at 3.6 µM | 200,000 tested, 1% active;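 active means inhibition above the campaign mean inhibition of all tested compounds plus 3 SD, cut at about 20% in these data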;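 further: 0% = DMSO wells given NPY plus isoproterenol and 100% = isoproterenol alone without NPY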
#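 Benchmarks – high control isoproterenol alone, low control NPY with isoproterenol · Material – HEK293 Y1/CNG channel cell line · Times – dye 3 h, compound 60 min room temperature, stimulation 45 min · Probe or stimulus – NPY (25 nM), isoproterenol (1 µM), Ro 20-1724 (25 µM) · Evaluation – % inhibition of NPY effect · Signal – fluorescence, membrane potential probe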
# NPY-Y2 PAM-ag: NPY-Y2 potentiators or agonists, primary screen, cell-based. cells expressing NPY-Y2, potentiator/agonist read-out. activation, % at 3.6 µM. 220,000 tested, 0.45% active. Neuropeptide Y receptor type 2 (Homo sapiens), P49146. AID 1359, 2008; in the data active means activation above about 27%;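 further: cells stimulated with NPY near EC25 plus isoproterenol at EC100; 0% = vehicle plus submaximal agonist and 100% = vehicle plus saturating agonist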
# NPY Y2 blocker: NPY-Y2 receptor antagonists, primary screen, cell-based; AID 793, 2007; 140,000 tested, 0.99% active; inhibition, % at 2.7 µM; Neuropeptide Y receptor type 2 (Homo sapiens), P49146; NPY-Y2 expressing cells, antagonist mode;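 further: 0% = vehicle with agonist challenge and 100% = reference antagonist with challenge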
# NPY-Y1 ant conf: NPY-Y1 receptor antagonists, retest of hits, confirmation, HEK293-CNG cells, membrane potential fluorescence, triplicate. shares compounds with NPY-Y1 antag. cAMP; NPY challenge against isoproterenol-raised cAMP. inhibition, % at 3.6 µM. 1,200 tested, 21% active. AID 1254, 2008; in the data active means inhibition above about 20%;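 further: 0% = vehicle with agonist plus stimulus and 100% = stimulus alone without agonist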
# NPY-Y2 antag ct: NPY-Y2 receptor antagonists, selectivity check, confirmation, counter-screen for NPY-Y1 antagonist project, HEK293-CNG cells, membrane potential fluorescence, triplicate; antagonism; cells given NPY, then isoproterenol; 1,200 tested, 28% active; shares compounds with NPY-Y1 antag; inhibition, % at 3.6 µM;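 further: 0% = DMSO with agonist challenge and 100% = reference antagonist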
# Numbers without * were called inactive; . = not tested or not shown. Unless noted, no stated cut-off is given here; in the data, active means inhibition above about 17%; inactive means the rest.
SMILES,NPY1 pot ag,NPY-Y1 antag,NPY-Y2 PAM-ag,NPY Y2 blocker,NPY-Y1 ant conf,NPY-Y2 antag ct
Cc1ccc(C(c2nnnn2CCc2ccccc2)N2CCSCC2)cc1 (stereo not given),2.7,20.5*,2.4,10.4,10.2,4.2
COc1ccc(-c2cc(-c3n[nH]c(=S)n3-c3ccccc3Cl)[nH]n2)cc1,-31.6,42.4*,-18.8,.,47.0*,72.9*
O=C(O)CSc1nc(-c2ccccc2)nc2c1oc1ccccc12,9.7,23.3*,-13.4,8.7,5.2,6.9
CC1(C)CC(=O)C=C(NNC(=O)OC(C)(C)C)C1,-12.9,22.1*,-5.3,.,-2.1,1.5
FC(F)(F)COc1nc(OCC(F)(F)F)nc(N2CCN(c3ccccc3)CC2)n1,-12.8,28.2*,-10.4,8.6,9.4,8.0
CCN(CC)CCCN(C(=O)Cn1nnc(-c2ccc(OC)c(OC)c2)n1)C(C(=O)NC(C)(C)C)c1ccc(F)cc1 (stereo not given),-73.6,32.3*,-53.8,.,21.3*,38.7*
COc1ccc(-n2nc3c(c2NC(=O)c2c(-c4ccccc4Cl)noc2C)CS(=O)(=O)C3)cc1,6.1,37.7*,1.6,10.7,8.8,11.2
CCOC(=O)C(=NCCOC)NNc1cc(Cl)ccc1Cl,-26.2,-1.1,-0.6,-2.1,.,.
Fc1ccc(Cn2c(-c3cscn3)nc3ccccc32)c(Cl)c1,-16.4,12.6,3.7,5.5,.,.
Cc1ccc(C)c(C(=O)CN2C3=NCCCN3c3ccccc32)c1,-5.3,25.9*,-1.8,8.1,11.2,11.6
NC(=O)COC(=O)CSc1cccc2cccc(Cl)c12,-47.5,26.9*,-33.8,.,12.8,13.8
COc1ccc(CNC(=O)C2CCCN(Cc3nc(-c4cccc(C)c4)oc3C)C2)cc1 (stereo not given),-22.0,3.2,-22.6,.,.,.
COc1cc(/C=N/n2cnnc2)ccc1OCc1ccccc1,-15.0,4.8,-2.0,2.9,.,.
O=C(Nc1ccc(Cl)cc1)C1C2CCC3C(CCC21)C3(Cl)Cl (stereo not given),-0.5,12.2,-1.7,4.2,.,.
CN1CCN(CCCNC(=O)c2ccc(CSCc3cccc(Cl)c3)o2)CC1,-6.4,0.0,1.3,1.9,.,.
O=C(OC(C(=O)Nc1cccc(C(F)(F)F)c1)c1ccccc1)C1CCCCC1 (stereo not given),9.9,-2.9,16.5,-2.2,.,.
COC(=O)/C=C1\N/C(=N\c2nc(C)cc(C)n2)N(c2ccc(Cl)cc2)C1=O,-0.8,.,17.5,.,.,.
Cc1cccc(NC(=O)C2C3CCC4C(CCC32)C4(Cl)Cl)c1 (stereo not given),-8.3,27.9*,-0.6,15.8,15.3,6.5
COc1ccc(CN2C(=O)c3ccccc3C2C(=O)NC2CCCCCC2)c(OC)c1 (stereo not given),-15.0,24.3*,-5.0,.,4.2,5.7
CCN(CC)CC(=O)Nc1cccc2c1C(=O)c1ccccc1C2=O,22.4,1.4,-2.3,.,.,.
OCC1(Cc2ccccc2Cl)CCN(C/C=C/c2ccccc2)CC1,-21.8,26.9*,-29.0,.,15.4,11.9
O=C(c1cnccn1)N(Cc1ccco1)C1(C(=O)NC2CCCCC2)CCCCC1,13.2,31.4*,9.5,14.5,27.2*,12.1
COc1ccccc1NC(=S)N(Cc1ccccc1)Cc1cccs1,-3.4,26.6*,1.8,.,8.6,9.8
O=C(Nc1cnc2ccccn2c1=O)c1ccc(Cl)cc1,7.4,-2.9,-6.5,1.3,.,.
CCN1CCN(C(=S)Nc2cc(S(=O)(=O)N(CC)CC)ccc2C)CC1,19.0,-1.8,-2.2,.,.,.
SMILES,NPY1 pot ag,NPY-Y1 antag,NPY-Y2 PAM-ag,NPY Y2 blocker,NPY-Y1 ant conf,NPY-Y2 antag ct
O=S(=O)(NCCC1=CCCCC1)c1cccc(S(=O)(=O)N2CCOCC2)c1,-14.6,-1.6,0.6,0.8,.,.
COc1ccc(OC)c2[nH]c(=O)c(CCNC(=O)Cc3cccs3)cc12,-2.2,-2.7,-5.3,.,.,.
CCOC(=O)Nc1nc(-c2ccccc2)c(C(=O)c2ccccc2)s1,-19.9,35.9*,-18.1,16.2,5.5,21.2*
O=[N+]([O-])c1cc2c(c(CSc3ncccn3)c1)OCOC2,3.9,24.0*,-7.4,.,3.1,6.2
Cn1cnnc1SCCOc1ccc(Cl)cc1,20.1,1.2,-13.6,.,.,.
CCN(CC)C(=O)CSc1nc2c(sc(=S)n2Cc2ccco2)c(=O)n1-c1ccccc1,1.6,26.7*,-52.8,9.4,3.0,4.7
Cc1ccc(C(c2nnnn2CCc2ccccc2)N2CCC(C)CC2)cc1 (stereo not given),-6.5,1.6,8.8,10.0,.,.
O=C(Nc1ccc(CN2CCCCC2)cc1)Nc1ccc(Br)cc1Cl,6.0,-3.0,-11.8,.,.,.
CCOc1ccc(OCCSc2nnnn2-c2ccccc2)cc1,-26.6,8.6,-24.5,7.2,.,.
CN(C)c1ccc(/C=N/NC(=O)CCc2nc3ccccc3[nH]2)cc1,8.2,.,-11.6,.,.,.
CCOC(=O)c1c(SC)[nH]c2c(Cl)cccc2c1=O,14.7,.,-14.9,.,.,.
CCOC(=O)CC1C(=O)NCCN1C(=O)c1cc2c(=O)n3ccccc3nc2s1 (stereo not given),-9.8,98.1*,-16.8,2.7,1.5,2.8
CCOCCCNCC(O)c1ccccc1 (stereo not given),-43.2,9.4,0.6,-0.1,.,.
C(#CC12CC3CC(CC(C3)C1)C2)CN1CCOCC1,9.8,-0.8,5.3,.,.,.
CCCCNC(=O)c1sc2nc(C)cc(COC)c2c1-n1cccc1,-44.2,20.5*,-21.5,9.2,19.7,11.6
Cc1ccc2sc(N(CCCN(C)C)C(=O)c3nc4ccccc4s3)nc2c1C,-17.1,7.4,-6.9,.,.,.
O=C(O)c1cc([N+](=O)[O-])ccc1N1CCC(Cc2ccccc2)CC1,1.6,1.4,5.9,3.0,.,.
Cn1ccnc1C1CCCCN1Cc1nc(Cc2ccccc2F)no1 (stereo not given),7.8,7.7,-2.6,.,.,.
CSCCC(NC(=O)c1ccccc1Br)C(=O)Nc1ccc(C)cc1 (stereo not given),12.8,1.5,-6.5,1.3,.,.
CCN(CC)CCn1c(=N)n(CC(O)COc2cccc(C)c2)c2ccccc21 (stereo not given),-47.7,55.5*,-28.3,.,43.6*,41.5*
COc1ccc(Nc2cc(C)c3ccccc3n2)cc1,21.1,0.3,18.2,.,.,.
O=C(Nc1cccc(Cl)c1)c1csc(-c2ccccc2)n1,-22.4,22.7*,-40.5,15.8,5.7,8.5
COC(=O)c1ccc(Cn2cnc3c(cnn3-c3ccc(C)c(C)c3)c2=O)o1,-19.9,26.9*,-17.3,16.7,12.3,9.2
CCN(CC)S(=O)(=O)c1cccc(-c2n[nH]c(=S)n2/N=C/c2ccc(OC)cc2)c1,-7.6,8.0,8.2,5.7,.,.
